Measurements: ChEMBL document CHEMBL2401703, “Synthesis of pyrazolo[1,5-a][1,3,5]triazine derivatives as inhibitors of thymidine phosphorylase” (Eur J Med Chem, 2013)
Activity calls are given as the source filed them. The calls are words filed in the database; no cut-off is given here.

Experiments:
[1] = target: Thymidine phosphorylase (Escherichia coli K-12) (UniProt P07650); assay: Inhibition of recombinant Escherichia coli thymidine phosphorylase using thymidine as substrate at 50 uM by UV-spectrophotometric analysis relative to control
Chain of Thymidine phosphorylase (Escherichia coli K-12) (P07650 whole entry, looked up): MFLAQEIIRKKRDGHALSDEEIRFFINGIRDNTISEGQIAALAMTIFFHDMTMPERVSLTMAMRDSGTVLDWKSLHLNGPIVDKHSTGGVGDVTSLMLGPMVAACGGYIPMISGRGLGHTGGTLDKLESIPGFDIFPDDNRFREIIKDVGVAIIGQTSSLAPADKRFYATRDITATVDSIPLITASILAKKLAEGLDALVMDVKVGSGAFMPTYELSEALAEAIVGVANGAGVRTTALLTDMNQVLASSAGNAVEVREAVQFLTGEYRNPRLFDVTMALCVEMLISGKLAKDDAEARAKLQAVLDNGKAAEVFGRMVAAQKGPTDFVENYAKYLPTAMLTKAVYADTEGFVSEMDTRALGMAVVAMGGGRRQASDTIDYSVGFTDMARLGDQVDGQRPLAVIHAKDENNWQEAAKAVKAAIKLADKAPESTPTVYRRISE
Procedure, shortened: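 TP (1.5 U/ml stock in pH 7.0 phosphate buffer) mixed with compound in DMSO (DMSO alone as blank) and thymidine (5 mM stock, 200 µl into 1 ml total) in pH 7.4 phosphate buffer. Absorbance decrease at 290 nm read at 4, 8, 12, 16 and 20 min. Velocity taken from the slope of a linear fit. Percent inhibition calculated versus the blank.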

[2] = target: Thymidine phosphorylase (Escherichia coli K-12, UniProt P07650); assay: Inhibition of recombinant Escherichia coli thymidine phosphorylase using thymidine as substrate by UV-spectrophotometric analysis
Chain of Thymidine phosphorylase (P07650 whole entry): as the sequence (P07650 whole entry, looked up) above

[3] = target: Thymidine phosphorylase (Escherichia coli K-12) (UniProt P07650); assay: Non-competitive inhibition of recombinant Escherichia coli thymidine phosphorylase using thymidine as substrate at 0.01 to 0.2 uM by Lineweaver-burk plot analysis
[4] = target: Thymidine phosphorylase (Escherichia coli K-12) (UniProt P07650); assay: Ratio of 7-deazaxanthine IC50 to compound IC50 for recombinant Escherichia coli thymidine phosphorylase

SMILES | inhibition [1] [%] | IC50 [2] [µM] | inhibition [3] | Ratio IC50 [4]
Cc1ccc(-c2cnn3c(=O)[nH]c(=O)[nH]c23)cc1 | < 50 | – | – | –
O=c1[nH]c(=O)n2nc(-c3ccc(Cl)cc3)cc2[nH]1 | < 50 | – | – | –
COc1ccc(-c2cc3[nH]c(=S)[nH]c(=O)n3n2)cc1 | 50 | 28.4 | – | –
O=c1[nH]c(=O)n2nc(-c3ccc(Br)cc3)cc2[nH]1 | < 50 | – | – | –
Cc1cnn2c(=O)[nH]c(=S)[nH]c12 | < 50 | 87.3 | – | –
O=c1[nH]c(=S)[nH]c2c(Cl)cnn12 | 50 | 27.6 | – | –
O=c1[nH]c(=S)[nH]c2c(-c3ccc(Cl)cc3)cnn12 | 50 | 0.54 | – | –
O=c1[nH]c(=O)n2nc(-c3ccccc3)cc2[nH]1 | < 50 | – | – | –
O=c1[nH]c(=S)[nH]c2c(-c3ccc(F)cc3)cnn12 | 50 | 10.5 | – | –
O=c1[nH]c(=O)n2nc(C(F)(F)F)cc2[nH]1 | < 50 | – | – | –
O=c1[nH]c(=O)n2ncc(-c3ccc(C(F)(F)F)cc3)c2[nH]1 | < 50 | – | – | –
CC(C)(C)c1ccc(-c2cc3[nH]c(=O)[nH]c(=O)n3n2)cc1 | < 50 | – | – | –
O=c1[nH]c(=S)[nH]c2c(-c3ccc([N+](=O)[O-])cc3)cnn12 | – | 0.58 | – | –
CC(C)(C)c1ccc(-c2cc3[nH]c(=S)[nH]c(=O)n3n2)cc1 | 50 | 6.6 | – | –
Cc1ccc(-c2cc3[nH]c(=O)[nH]c(=O)n3n2)cc1 | < 50 | – | – | –
O=c1[nH]c(=S)[nH]c2cc(-c3ccc(C(F)(F)F)cc3)nn12 | 50 | 9.9 | – | –
O=c1[nH]c(=O)n2ncc(-c3ccc(F)cc3)c2[nH]1 | < 50 | – | – | –
O=c1[nH]c(=O)n2ncc(I)c2[nH]1 | < 50 | – | – | –
O=c1[nH]c(=O)n2ncc(Br)c2[nH]1 | < 50 | – | – | –
O=c1[nH]c(=S)[nH]c2cc(-c3ccc(F)cc3)nn12 | 50 | 41.7 | – | –
CC(C)(C)c1ccc(-c2cnn3c(=O)[nH]c(=S)[nH]c23)cc1 | 50 | 5.6 | – | –
O=c1[nH]c(=O)n2nc(-c3ccc(F)cc3)cc2[nH]1 | < 50 | – | – | –
O=c1[nH]c(=S)[nH]c2c(-c3ccc(S(F)(F)(F)(F)F)cc3)cnn12 | – | 0.04 | Active | 800
O=c1[nH]c(=S)[nH]c2c(Br)cnn12 | 50 | 44.4 | – | –
O=c1[nH]c(=S)[nH]c2c(-c3ccc(I)cc3)cnn12 | – | 0.21 | – | 150
O=c1[nH]c(=O)n2ncc(Cl)c2[nH]1 | < 50 | – | – | –

SMILES | inhibition [1] [%] | IC50 [2] [µM] | inhibition [3] | Ratio IC50 [4]
O=c1[nH]c(=O)n2ncc(-c3ccc(Br)cc3)c2[nH]1 | < 50 | – | – | –
Cc1cnn2c(=O)[nH]c(=O)[nH]c12 | < 50 | – | – | –
O=c1[nH]c(=O)n2nc(-c3ccc(C(F)(F)F)cc3)cc2[nH]1 | < 50 | – | – | –
Cc1cc2[nH]c(=S)[nH]c(=O)n2n1 | < 50 | 79.4 | – | –
CC(C)(C)c1cc2[nH]c(=O)[nH]c(=O)n2n1 | < 50 | – | – | –
O=c1[nH]c(=S)[nH]c2cc(-c3ccc(Br)cc3)nn12 | 50 | 34.9 | – | –
CC(C)(C)c1ccc(-c2cnn3c(=O)[nH]c(=O)[nH]c23)cc1 | < 50 | – | – | –
Cc1ccc(-c2cc3[nH]c(=S)[nH]c(=O)n3n2)cc1 | 50 | 19.3 | – | –
O=c1[nH]c(=S)[nH]c2cc(C(F)(F)F)nn12 | 50 | 32.6 | – | –
O=c1[nH]c(=O)n2nccc2[nH]1 | < 50 | – | – | –
O=c1[nH]c(=S)[nH]c2c(I)cnn12 | 50 | 20.8 | – | –
O=c1[nH]c(=O)n2ncc(-c3ccccc3)c2[nH]1 | < 50 | – | – | –
CCOc1ccc(-c2cnn3c(=O)[nH]c(=S)[nH]c23)cc1 | – | 15.5 | – | –
COc1ccc(-c2cnn3c(=O)[nH]c(=S)[nH]c23)cc1 | 50 | 39.7 | – | –
O=c1[nH]c(=S)[nH]c2c(-c3ccc(C(F)(F)F)cc3)cnn12 | 50 | 0.24 | – | –
O=c1[nH]c(=S)[nH]c2cc(-c3ccc(Cl)cc3)nn12 | 50 | 33.5 | – | –
Cc1cc2[nH]c(=O)[nH]c(=O)n2n1 | < 50 | – | – | –
O=c1[nH]c(=O)n2ncc(-c3ccc(Cl)cc3)c2[nH]1 | < 50 | – | – | –
O=c1[nH]c(=S)[nH]c2c(-c3ccc(Br)cc3)cnn12 | 50 | 0.63 | – | –
Cc1ccc(-c2cnn3c(=O)[nH]c(=S)[nH]c23)cc1 | 50 | 1.7 | – | –
O=c1[nH]c(=S)[nH]c2ccnn12 | < 50 | 68.2 | – | –
COc1ccc(-c2cc3[nH]c(=O)[nH]c(=O)n3n2)cc1 | < 50 | – | – | –
O=c1[nH]c(=S)[nH]c2c(-c3ccccc3)cnn12 | 50 | 26.3 | – | –
CC(C)(C)c1cc2[nH]c(=S)[nH]c(=O)n2n1 | 50 | 29.1 | – | –
COc1ccc(-c2cnn3c(=O)[nH]c(=O)[nH]c23)cc1 | < 50 | – | – | –
